From ChEMBL document CHEMBL3817760, “Design, synthesis and evaluation of novel indandione derivatives as multifunctional agents with cholinesterase inhibition, anti-β-amyloid aggregation, antioxidant and neuroprotection properties against Alzheimer's disease” (Bioorg Med Chem, 2016)
The source made the active and inactive calls. The calls are words filed in the database; no cut-off is given here.

Assays:
[1] = target: Acetylcholinesterase (Electrophorus electricus, UniProt O42275); assay: Inhibition of electric eel AChE using acetylthiocholine iodide as substrate preincubated for 5 mins followed by substrate addition measured after 2 mins by Ellman's method
[2] = target: Cholinesterase (Equus caballus, UniProt P81908); assay: Inhibition of equine serum BuChE using butyrylthiocholine iodide as substrate preincubated for 5 mins followed by substrate addition measured after 2 mins by Ellman's method
Outline: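 BuChE from equine serum (0.06 U/mL) in 0.1 M phosphate buffer pH 8.0, compounds diluted from ethanol stocks to 1-100 µM final, standing 5 min before DTNB. Started with 0.075 M butyrylthiocholine; A412 read 2 min later at 25°C. Enzyme-free blanks and inhibitor-free full-activity controls included. Triplicates; IC50 from nonlinear regression of concentration-inhibition data.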

[3] = Selectivity index, ratio of IC50 for equine serum BuChE to IC50 for electric eel AChE
Outline: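 Ratio of IC50 values from the modified Ellman assay. Equine serum BuChE (0.06 U/mL) and electric eel AChE (0.22 U/mL), each in 0.1 M phosphate pH 8.0 with DTNB and 0.075 M thiocholine substrate, A412 at 2 min, 25°C. IC50s were means of three experiments.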

[4] = target: T1, Amyloid-beta precursor protein (Homo sapiens, UniProt P05067); assay: Inhibition of self-induced amyloid beta (1 to 42) (unknown origin) aggregation at 25 uM incubated for 48 hrs measured after 5 mins by thioflavin-T fluorescence assay
Outline: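 Aβ1-42 pretreated with HFIP, then diluted in 50 mM phosphate buffer pH 7.4 to 25 μM final. Incubated ± compound (25 μM) at 37°C for 48 h, then diluted in 50 mM glycine–NaOH pH 8.0 containing 5 μM thioflavin-T. Fluorescence read 5 min later (ex 450/em 485 nm). Inhibition % = (1−IFi/IFc)×100 after background subtraction; triplicate.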

[5] = Cytotoxicity against human SH-SY5Y cells assessed as cell viability at 50 uM after 48 hrs by MTT assay; type: cell-based; conditions: read-out: Activity
Outline: (§1)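 SH-SY5Y cells grown in DMEM with 10% FBS and 1% penicillin-streptomycin at 37°C, 5% CO2. Plated at 2000 cells/well and cultured 24 h, then exposed 48 h to compound at 1-100 μM (DMSO stock diluted in complete medium). MTT added for 4 h, formazan dissolved in DMSO, absorbance read at 570 nm (reference 630 nm). Triplicates; three independent experiments.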

[6] = Cytotoxicity against human SH-SY5Y cells assessed as cell viability at 75 uM after 48 hrs by MTT assay; type: cell-based; conditions: read-out: Activity; outline: as §1
[7] = Cytotoxicity against human SH-SY5Y cells assessed as cell viability at 100 uM after 48 hrs by MTT assay; type: cell-based; conditions: read-out: Activity; outline: as §1
[8] = tested on: SH-SY5Y; assay: Cytotoxicity against human SH-SY5Y cells assessed as decrease in cell viability up to 100 uM after 24 hrs by MTT assay; type: cell-based
[9] = tested on: SH-SY5Y; assay: Cytotoxicity against human SH-SY5Y cells assessed as decrease in cell viability after 48 hrs by MTT assay; type: cell-based; outline: as §1
[10] = tested on: SH-SY5Y; assay: […] in human SH-SY5Y cells at 5 to 20 uM after 24 hrs by DCFH-DA fluorescent assay; type: ADME, cell-based
[11] = target: T1, Amyloid-beta precursor protein; assay: Inhibition of self-induced amyloid beta (1 to 42) (unknown origin) aggregation incubated for 48 hrs measured after 5 mins by thioflavin-T fluorescence assay
[12] = target: T1, Amyloid-beta precursor protein; assay: Potency index, ratio of curcumin IC50 to compound IC50 for self-induced amyloid beta (1 to 42) (unknown origin) aggregation
[13] = target: T1, Amyloid-beta precursor protein; assay: Inhibition of amyloid beta (1 to 42) (unknown origin) aggregation at 25 uM after 72 hrs by transmission electron microscopy
Outline: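 Aβ1-42 stock diluted in 20 mM phosphate buffer (pH 7.4) at 4°C, then incubated at 37°C with or without compound. Final concentrations per methods: peptide 50 μM, compound 25 μM; figure legend gives 25 μM each. Incubation time given as 48 h (methods) and 72 h (text). Samples placed on carbon-coated grids, stained with 1% uranyl acetate and imaged by TEM.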

[14] = tested on: SH-SY5Y; assay: Antioxidant activity in human SH-SY5Y cells assessed as inhibition of H2O2-induced ROS production after 24 hrs by DCFH-DA fluorescent assay; type: functional, cell-based
Outline: (§2)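 SH-SY5Y cells seeded at 2 × 10^4/well and exposed 24 h to H2O2 (200 μM) with or without compound at 5, 10 and 20 μM. Intracellular ROS then probed with DCFH-DA for 20 min and total DCF fluorescence read on a plate reader. Mean ± S.D of three experiments, each in triplicate; one-way ANOVA with Bonferroni test.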

[15] = tested on: SH-SY5Y; assay: Neuroprotective activity against H2O2-induced neurotoxicity in human SH-SY5Y cells assessed as cell viability after 24 hrs by MTT assay relative to control; type: functional, cell-based
Outline: (§3)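 SH-SY5Y cells seeded at 2 × 10^4/well and incubated 24 h. Medium then replaced with serum-free DMEM containing 200 μM H2O2 plus compound (5, 10, 20 μM) at 37°C for 24 h. Viability measured by MTT as % of untreated control, and morphology photographed under phase-contrast microscopy. Mean ± S.D of three experiments in triplicate; ANOVA with Bonferroni test.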

[16] = tested on: SH-SY5Y; assay: Neuroprotective activity against H2O2-induced neurotoxicity in human SH-SY5Y cells assessed as change in cell morphology at 20 uM after 24 hrs by phase contrast microscopy; type: functional, cell-based; outline: as §3
[17] = tested on: SH-SY5Y; assay: Neuroprotective activity against H2O2-induced cell death in human SH-SY5Y cells at 20 uM after 24 hrs by phase contrast microscopy; type: functional, cell-based; outline: as §3
[18] = tested on: SH-SY5Y; assay: Neuroprotective activity against amyloid beta (1 to 42)-induced neurotoxicity in human SH-SY5Y cells assessed as cell viability treated for 24 hrs measured after 48 hrs by MTT assay; type: functional, cell-based
Outline: (§4)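 Aβ1-42 treated with HFIP (1 mg/ml), sonicated, left 24 h at room temperature and lyophilized; film dissolved in DMSO. SH-SY5Y cells plated at 2 × 10^4/well and allowed to attach 24 h. Aβ (25 μM) added ± compound (5-20 μM) in fresh medium. Viability measured by MTT as % of control after 48 h (methods; text says 24 h co-treatment). Morphology imaged by phase-contrast microscopy.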

[19] = tested on: SH-SY5Y; assay: Neuroprotective activity against amyloid beta (1 to 42)-induced neurotoxicity in human SH-SY5Y cells assessed as change in cell morphology at 20 uM after 24 hrs by phase contrast microscopy; type: functional, cell-based; outline: as §4
[20] = Cytotoxicity against human SH-SY5Y cells assessed as cell viability at 1 uM after 48 hrs by MTT assay; type: cell-based; conditions: read-out: Activity; outline: as §1
[21] = Cytotoxicity against human SH-SY5Y cells assessed as cell viability at 5 uM after 48 hrs by MTT assay; type: cell-based; conditions: read-out: Activity; outline: as §1
[22] = Cytotoxicity against human SH-SY5Y cells assessed as cell viability at 10 uM after 48 hrs by MTT assay; type: cell-based; conditions: read-out: Activity; outline: as §1
[23] = Cytotoxicity against human SH-SY5Y cells assessed as cell viability at 25 uM after 48 hrs by MTT assay; type: cell-based; conditions: read-out: Activity; outline: as §1
[24] = target: Acetylcholinesterase (Electrophorus electricus) (UniProt O42275); assay: Mixed type inhibition of electric eel AChE at 10 to 40 nM preincubated with enzyme for 15 mins followed by substrate addition by Lineweaver-Burk plot analysis
Outline: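 Electric eel AChE with the compound, preincubated at 37°C for 15 min before substrate addition. Reciprocal (Lineweaver-Burk) plots were drawn, and their slopes were plotted against inhibitor concentration in a weighted analysis. Ki was taken as the ratio of plot intercept to slope.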

[25] = tested on: SH-SY5Y; assay: Antioxidant activity in human SH-SY5Y cells assessed as inhibition of H2O2-induced ROS production at 10 to 20 uM after 24 hrs by DCFH-DA fluorescent assay; type: functional, cell-based; outline: as §2

Sequence of Cholinesterase (P81908 whole entry): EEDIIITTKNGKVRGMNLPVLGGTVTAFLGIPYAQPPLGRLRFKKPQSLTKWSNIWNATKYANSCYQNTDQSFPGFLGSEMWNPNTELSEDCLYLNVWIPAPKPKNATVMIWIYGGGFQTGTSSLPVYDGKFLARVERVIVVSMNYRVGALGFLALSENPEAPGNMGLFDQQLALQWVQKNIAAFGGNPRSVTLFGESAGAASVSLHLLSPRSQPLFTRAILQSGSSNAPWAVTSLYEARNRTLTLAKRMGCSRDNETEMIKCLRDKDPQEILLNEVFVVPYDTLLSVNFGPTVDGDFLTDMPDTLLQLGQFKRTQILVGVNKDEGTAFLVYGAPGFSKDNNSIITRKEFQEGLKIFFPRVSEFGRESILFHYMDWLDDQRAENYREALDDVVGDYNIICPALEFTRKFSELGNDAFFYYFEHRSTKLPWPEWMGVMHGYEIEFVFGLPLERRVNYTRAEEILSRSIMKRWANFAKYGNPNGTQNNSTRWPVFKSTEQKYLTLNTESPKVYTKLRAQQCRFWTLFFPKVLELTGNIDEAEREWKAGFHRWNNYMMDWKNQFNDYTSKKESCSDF
T1 sequence (P05067 whole entry): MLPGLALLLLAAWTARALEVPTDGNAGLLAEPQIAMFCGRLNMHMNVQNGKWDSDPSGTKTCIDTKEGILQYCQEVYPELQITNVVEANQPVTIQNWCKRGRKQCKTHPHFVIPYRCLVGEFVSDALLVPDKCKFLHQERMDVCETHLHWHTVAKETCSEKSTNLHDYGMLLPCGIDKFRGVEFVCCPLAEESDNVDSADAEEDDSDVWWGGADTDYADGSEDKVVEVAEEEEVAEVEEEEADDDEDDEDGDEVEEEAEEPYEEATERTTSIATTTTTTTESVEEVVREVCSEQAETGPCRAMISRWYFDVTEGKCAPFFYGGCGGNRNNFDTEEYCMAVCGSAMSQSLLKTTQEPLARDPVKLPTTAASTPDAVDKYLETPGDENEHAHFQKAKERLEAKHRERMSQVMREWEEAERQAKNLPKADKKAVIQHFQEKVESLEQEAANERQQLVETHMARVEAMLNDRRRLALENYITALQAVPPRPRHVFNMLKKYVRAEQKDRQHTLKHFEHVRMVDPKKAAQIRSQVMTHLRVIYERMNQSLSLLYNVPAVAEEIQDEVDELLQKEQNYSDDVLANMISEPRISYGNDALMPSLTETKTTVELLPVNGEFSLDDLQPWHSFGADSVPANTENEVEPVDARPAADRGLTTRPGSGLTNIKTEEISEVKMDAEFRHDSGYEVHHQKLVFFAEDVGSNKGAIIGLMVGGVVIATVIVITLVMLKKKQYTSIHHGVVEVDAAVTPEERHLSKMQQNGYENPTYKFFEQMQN
Sequence of Acetylcholinesterase (O42275 whole entry): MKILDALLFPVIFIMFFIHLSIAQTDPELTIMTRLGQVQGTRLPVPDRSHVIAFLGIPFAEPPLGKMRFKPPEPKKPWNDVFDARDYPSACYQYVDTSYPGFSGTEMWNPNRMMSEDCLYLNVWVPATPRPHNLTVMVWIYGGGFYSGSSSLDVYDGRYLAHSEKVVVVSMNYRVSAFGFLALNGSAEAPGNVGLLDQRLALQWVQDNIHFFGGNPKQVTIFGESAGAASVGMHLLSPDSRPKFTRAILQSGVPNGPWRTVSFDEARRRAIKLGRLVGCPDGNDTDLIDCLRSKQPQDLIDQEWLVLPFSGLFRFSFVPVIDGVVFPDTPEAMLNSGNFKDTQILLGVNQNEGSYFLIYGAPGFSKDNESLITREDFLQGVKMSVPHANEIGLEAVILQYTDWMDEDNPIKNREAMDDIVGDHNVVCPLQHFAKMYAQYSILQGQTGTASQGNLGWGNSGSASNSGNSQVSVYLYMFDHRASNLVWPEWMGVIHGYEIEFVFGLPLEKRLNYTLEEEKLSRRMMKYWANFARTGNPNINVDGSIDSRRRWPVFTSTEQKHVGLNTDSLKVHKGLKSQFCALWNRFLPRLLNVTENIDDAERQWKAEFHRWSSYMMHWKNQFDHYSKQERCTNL
Sequence of Acetylcholinesterase (Electrophorus electricus) (O42275 24-633 limits assumed): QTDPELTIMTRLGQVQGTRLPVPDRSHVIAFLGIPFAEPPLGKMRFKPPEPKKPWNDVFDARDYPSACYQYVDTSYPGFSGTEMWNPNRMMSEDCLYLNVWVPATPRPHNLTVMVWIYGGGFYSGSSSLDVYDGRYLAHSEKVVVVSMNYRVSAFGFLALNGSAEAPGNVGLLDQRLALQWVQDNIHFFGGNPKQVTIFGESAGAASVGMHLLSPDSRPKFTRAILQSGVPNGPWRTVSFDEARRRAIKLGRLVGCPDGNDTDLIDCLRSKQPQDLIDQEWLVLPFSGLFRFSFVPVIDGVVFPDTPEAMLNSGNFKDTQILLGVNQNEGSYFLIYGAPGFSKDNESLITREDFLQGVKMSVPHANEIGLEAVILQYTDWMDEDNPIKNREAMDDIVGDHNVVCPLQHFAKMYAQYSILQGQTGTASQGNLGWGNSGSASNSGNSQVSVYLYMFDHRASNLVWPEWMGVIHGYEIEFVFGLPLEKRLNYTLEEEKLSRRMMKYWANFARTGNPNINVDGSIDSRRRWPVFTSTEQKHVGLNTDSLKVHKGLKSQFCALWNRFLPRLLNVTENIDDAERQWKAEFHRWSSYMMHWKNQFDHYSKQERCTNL

SMILES	IC50 [1] [nM]	IC50 [2] [nM]	Ratio IC50 [3]	inhibition [4] [%]	other results
O=C1C(=Cc2ccc(N3CCN(Cc4ccc5c(c4)OCO5)CC3)cc2)C(=O)c2ccccc21	131	4250	33.8	71.8	
O=C1C(=Cc2ccc(N3CCN(C(=O)c4ccco4)CC3)cc2)C(=O)c2ccccc21	48	2610	54.2	82.2	viability at 48 h, 50 µM [5]: 89.6%; viability at 48 h, 75 µM [6]: 86.3%; viability at 48 h, 100 µM [7]: 82.3%; Activity [8]: Non-toxic; Activity [9]: Dose-dependent effect; Activity [10]: Non-toxic; IC50 [11]: 9.2 µM; Ratio IC50 [12]: 1.5; inhibition [13]: Active; inhibition [14]: Dose-dependent effect; Activity [15]: Dose-dependent effect; Activity [16]: Active; Activity [17]: Active; Activity [18]: Dose-dependent effect; Activity [19]: Active; viability at 48 h, 1 µM [20]: 98.1%; viability at 48 h, 5 µM [21]: 96.4%; viability at 48 h, 10 µM [22]: 95.3%; viability at 48 h, 25 µM [23]: 93.9%
O=C1C(=Cc2ccc(N3CCN(C(c4ccccc4)c4ccccc4)CC3)cc2)C(=O)c2ccccc21	61	3350	54.9	80.6	IC50 [11]: 11.8 µM; Ratio IC50 [12]: 1.5
O=C1C(=Cc2ccc(N3CCN(C(=O)c4ccccc4)CC3)cc2)C(=O)c2ccccc21	14200	13400	0.9	53.9	
O=C1C(=Cc2ccc(N3CCN(c4ccc(F)cc4)CC3)cc2)C(=O)c2ccccc21	173	5130	29.6	61.8	
O=C1C(=Cc2ccc(N3CCN(c4ccccn4)CC3)cc2)C(=O)c2ccccc21	112	880	7.8	70.9	
Cc1ccc(N2CCN(c3ccc(C=C4C(=O)c5ccccc5C4=O)cc3)CC2)cc1	251	392	1.5	62.4	
O=C1C(=Cc2ccc(N3CCN(c4ccccc4)CC3)cc2)C(=O)c2ccccc21	2440	4660	1.9	57.3	
O=C1C(=Cc2ccc(N3CCN(c4ncccn4)CC3)cc2)C(=O)c2ccccc21	36	2780	77.1	80.9	viability at 48 h, 50 µM [5]: 89.6%; viability at 48 h, 75 µM [6]: 86.3%; viability at 48 h, 100 µM [7]: 82.3%; Activity [8]: Non-toxic; IC50 [11]: 10.1 µM; Ratio IC50 [12]: 1.5; inhibition [24]: Active; inhibition [13]: Active; inhibition [25]: Active; Activity [15]: Dose-dependent effect; Activity [16]: Active; Activity [17]: Active; Activity [18]: Dose-dependent effect; Activity [19]: Active; viability at 48 h, 1 µM [20]: 98.1%; viability at 48 h, 5 µM [21]: 96.4%; viability at 48 h, 10 µM [22]: 95.3%; viability at 48 h, 25 µM [23]: 93.9%
Cc1ccc(N2CCN(c3ccc(C=C4C(=O)c5ccccc5C4=O)cc3)CC2)c(C)c1	298	415	1.39	69.9	
O=C1C(=Cc2ccc(N3CCN(c4ccc(C(F)(F)F)cc4)CC3)cc2)C(=O)c2ccccc21	141	2140	15.1	74.9	
O=C1C(=Cc2ccc(N3CCN(c4ccc(Cl)cc4)CC3)cc2)C(=O)c2ccccc21	231	1110	4.8	60.8	
